Assay outcomes as filed in PubChem.
The list is not random: actives were taken first. Their share in the collection is about 2.5%.
ERAP1 inh = ERAP1 (human) enzyme inhibition | Q9NZ08 | hit rate 0.15% among 340,000 | inhibition, % at 10.7 µM | recombinant ERAP1, Leu-AMC fluorescence, 60 min;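 active means mean replicate inhibition of at least 30%, or all replicates individually reaching that 30% level; inactive means mean below 30% and not every replicate reaching it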;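 further: 0% = neutral control wells and 100% = L-leucinethiol positive control wells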
DENV2 CPE = DENV2-induced cell death inhibition; CPE inhibition, % at 9.99 µM; DENV2-infected cells, cytopathic effect rescue, plate reader; hit rate 1.7% among 350,000; in the data active means CPE inhibition above about 20%, passing the limit was not always enough; inconclusive means no clear call, values can overlap the other calls; tested in BHK-21 cells;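 further: 0% = median of neutral control wells and 100% = median of positive control wells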
E-selectin induc = E-selectin induction on HUVECs. P16581. HUVEC E-selectin immunofluorescence imaging; normalized: neutral wells 0, TNF-alpha wells 100. activation, % at 7.58 µM. hit rate 0.37% among 260,000;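 active means mean E-selectin-positive cell signal at least 10% of the positive control, reached in at least 60% of replicates, without over 20% cell loss; inconclusive means no rule given, readout overlaps actives, possibly toxicity-flagged; inactive means the rest, including those meeting only one limit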
Target sequence (P16581 whole entry, looked up): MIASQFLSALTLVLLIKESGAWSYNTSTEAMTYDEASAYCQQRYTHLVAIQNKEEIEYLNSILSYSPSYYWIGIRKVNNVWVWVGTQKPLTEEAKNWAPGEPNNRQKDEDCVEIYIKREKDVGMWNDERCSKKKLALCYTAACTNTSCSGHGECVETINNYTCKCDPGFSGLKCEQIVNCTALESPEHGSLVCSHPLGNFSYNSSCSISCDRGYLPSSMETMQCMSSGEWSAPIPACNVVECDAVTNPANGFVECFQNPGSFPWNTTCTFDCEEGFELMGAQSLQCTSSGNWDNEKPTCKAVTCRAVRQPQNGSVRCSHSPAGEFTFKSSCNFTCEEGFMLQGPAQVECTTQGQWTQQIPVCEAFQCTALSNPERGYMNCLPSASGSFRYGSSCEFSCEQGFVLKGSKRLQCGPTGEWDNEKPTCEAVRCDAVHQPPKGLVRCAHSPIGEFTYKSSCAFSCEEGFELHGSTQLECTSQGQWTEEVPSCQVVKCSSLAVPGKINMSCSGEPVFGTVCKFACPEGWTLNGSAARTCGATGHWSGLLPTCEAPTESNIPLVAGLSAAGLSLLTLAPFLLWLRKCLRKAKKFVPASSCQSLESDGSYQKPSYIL
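Test system: HUVEC | Signal: Immunofluorescence imaging | Read-out: Percent E-selectin-positive cells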
SIRT5 block = sirtuin-5 (human) deacylase inhibition; Purified SirT5, succinyl-peptide AMC, trypsin-coupled fluorescence; hit rate 1.1% among 330,000; inhibition, % at 15 µM; in the data active means inhibition above about 15%; inconclusive means no clear call, values can overlap the other calls
PglD inh = PglD (C. jejuni) enzyme inhibition. purified PglD enzyme, DTNB colorimetric CoA detection. inhibition, % at 12.5 µM. hit rate 0.098% among 360,000; in the data active means inhibition above about 16%, passing the limit was not always enough; inconclusive means no clear call, values can overlap the other calls
Starred values were filed as active, the others as inactive; ? = inconclusive; / = no result given.

SMILES	ERAP1 inh	DENV2 CPE	E-selectin induc	SIRT5 block	PglD inh
Cc1ccc(S(=O)(=O)NNC(=O)c2cccc(O)c2)cc1	0	2	73*	0	/
Cc1cccc(C(=O)N2CCC(=O)N(C(COCc3ccc(Cl)cc3)Cc3ccccc3)CC2)c1 (stereo not drawn)	-1	1	0	-2	3
CCOc1ccc(S(=O)(=O)N2CCOCC2)cc1NC(=O)CCN1C(=O)NC2(CCCC2)C1=O	-1	5	1	/	2
CCC(=O)Oc1ccc(C(CC)C(CC)c2ccc(OC(=O)CC)cc2)cc1 (stereo not drawn)	0	42*	0	0	3
C[C@H]1CN([C@@H](C)CO)C(=O)c2cc(NC(=O)CCCCCC(=O)Nc3ccccc3N)ccc2O[C@@H]1CN(C)C(=O)NC1CCCCC1	/	/	0	/	/
CSCCC(c1nnnn1-c1c(C)cccc1C)N1CCN(C/C=C/c2ccccc2)CC1 (stereo not drawn)	/	4	/	11	-1
C[C@@H]1CN([C@H](C)CO)C(=O)Cc2cc(NS(C)(=O)=O)ccc2O[C@H]1CN(C)S(=O)(=O)c1cn(C)cn1	/	2	389*	/	-1
C[C@H]1CN([C@@H](C)CO)C(=O)c2cc(NC(=O)CCCN(C)C)ccc2O[C@@H]1CN(C)Cc1ccc2c(c1)OCO2	-1	0	-1	-1	/
Cc1cccn2c(=O)c(/C=N/O)c(Nc3ccccc3F)nc12	/	-3	59*	/	/
Cc1cccc(Cn2c(N3CCN(C)CC3)nc3c2c(=O)n(C)c(=O)n3C)c1	-1	1	/	1	2
O=C(C1CCCCC1)N1CC2(C1)[C@@H](c1ccccc1)[C@@H](CO)N2Cc1ccccc1F	-6	32*	0	-2	/
C[C@@H]1CN([C@@H](C)CO)C(=O)c2cc(NS(C)(=O)=O)ccc2O[C@@H](C)CCCCO[C@@H]1CN(C)C	3	?	0	25*	0
C#CCN1C(=O)[C@]2(OCCC=C[C@H]2C)c2ccccc21	5	77*	1	2	/
CN(C)CC(=O)N1CC2(C1)[C@H](c1ccccc1)[C@@H](CO)N2C(=O)C1CCCC1	0	-1	0	-9	/
COc1ccc(CC(N)c2csc(NC(=O)c3ccc(F)cc3)n2)cc1 (stereo not drawn)	1	2	0	/	1
CN(C)CCCNS(=O)(=O)c1ccc(NC2CCCCCC2)c([N+](=O)[O-])c1	5	-9	/	29*	2
Cc1cc(C)c(S(=O)(=O)n2ccc(-c3ccc(OCCN(C)c4ccccn4)cc3)n2)c(C)c1	/	/	/	/	0
Cc1cccc(CNC(=O)Cn2ccc3cc(S(=O)(=O)N4CCCCCC4)ccc32)c1	2	-1	/	-1	-3
Cc1noc(C)c1S(=O)(=O)Nc1ccc2c(c1)CC(=O)N([C@@H](C)CO)C[C@@H](C)[C@H](CN(C)C(=O)NC1CCCCC1)O2	1	22*	7	-3	2
CCC(=O)N(C)C[C@H]1[C@@H](c2ccc(-c3ccccc3F)cc2)[C@@H](CO)N1C(C)=O	-2	4	0	4	3
O=S(=O)(c1ccccc1F)N1CC[C@@H]2[C@H](CO)Nc3ccc(-c4ccccc4)cc3[C@@H]21	1	24*	1	8	3
C[C@@H]1CN([C@@H](C)CO)C(=O)c2cc(NC(=O)CCN3CCOCC3)ccc2O[C@H]1CN(C)Cc1ccncc1	-3	?	32*	-4	-1
C[C@@H]1CCCCO[C@H](CN(C)S(=O)(=O)c2ccc(F)cc2)[C@@H](C)CN([C@@H](C)CO)C(=O)c2cc(NS(=O)(=O)c3ccc(Cl)cc3)ccc2O1	0	13	0	17*	-3
C[C@@H](O)C#Cc1ccc([C@@H]2[C@H](CO)N3CCCCN(C(=O)c4ccncc4)C[C@@H]23)cc1	5	8	1	-2	1
COCC(=O)N1C[C@H](C)[C@H](OC)CN(C)C(=O)c2cc(NC(=O)c3ccc(OC)cc3)ccc2OC[C@@H]1C	/	12	0	-2	-1
SMILES	ERAP1 inh	DENV2 CPE	E-selectin induc	SIRT5 block	PglD inh
CN(C)CCCNC(=O)C[C@@H]1CC[C@@H]2[C@H](COC[C@@H](O)CN2S(=O)(=O)c2ccc(F)cc2)O1	1	2	0	1	-1
CCc1ccc(NC(=O)COc2ccc3c(c2)OCO3)cc1	0	47*	0	-2	-3
CCC(=O)N1[C@H](C(=O)Nc2nccs2)[C@@H](CO)[C@@H]2Cn3c(ccc(/C=C/c4ccccc4)c3=O)[C@@H]21	-1	0	0	-69	2
Cc1noc(C)c1CSCC(=O)Nc1cc(C(F)(F)F)ccc1N1CCOCC1	2	3	41*	-1	-1
C/C(C=O)=C/c1ccccc1	7	91*	/	/	-3
CN1CCN(Cc2c(O)ccc3cc(-c4ccccn4)c(=O)oc23)CC1	112*	3	/	-98	3
Cc1noc(C)c1S(=O)(=O)Nc1ccc2c(c1)C(=O)N([C@@H](C)CO)C[C@H](C)[C@@H](CN(C)Cc1ccc(C(=O)Nc3ccccc3N)cc1)O2	-1	14	0	1	/
CCOC(=O)C(=O)Nc1sc(C(=O)N2CCOCC2)c(C)c1C#N	1	-5	/	3	/
O=C(Nc1cccc(S(=O)(=O)N2CCOCC2)c1)C1CC1	2	-13	0	23*	-2
COc1ccc(CN(C)C[C@H]2OCCCC[C@@H](C)Oc3ccc(NC(=O)Nc4ccccc4)cc3C(=O)N([C@@H](C)CO)C[C@H]2C)cc1	/	-7	0	/	0
COCC(=O)N1CCCCN2[C@@H](CO)[C@H](c3ccc(-c4ccc(C)cc4)cc3)[C@@H]2C1	-1	47*	-1	-2	-4
O=C(COc1ccc(Cl)cc1)Nc1nnc(S(=O)(=O)N2CCCCCC2)s1	3	-9	115*	-4	-3
O=C(C1CCCCC1)N1C[C@H]2[C@@H](c3ccccc31)[C@H](CO)N2C(=O)Cc1ccccn1	-2	5	0	16*	0
CCc1cc(=O)oc2c(CN3CCN(C)CC3)c(O)ccc12	36*	3	/	-116	1
CCOC(=O)C(=O)N/N=C/c1ccco1	/	2	/	0	2
CS(=O)(=O)N1CCc2cc(S(=O)(=O)NCCNS(=O)(=O)c3ccc4c(c3)CCN4S(C)(=O)=O)ccc21	-3	5	53*	-1	9
COCCNC(=O)C[C@@H]1CC[C@@H]2[C@H](COc3ccc(NC(=O)Nc4cccc(F)c4)cc3C(=O)N2C)O1	-3	?	0	1	1
C[C@@H]1CN([C@H](C)CO)C(=O)c2cc(NC(=O)CCC(F)(F)F)ccc2O[C@H]1CN(C)Cc1ccc(C(=O)Nc2ccccc2N)cc1	0	20*	-3	/	/
C[C@@H]1CN([C@H](C)CO)C(=O)Cc2cc(NS(=O)(=O)c3ccccc3)ccc2O[C@@H]1CN(C)Cc1ccc(Cl)c(Cl)c1	-1	8	0	-1	8
CO[C@H]1CN(C)C(=O)c2cc(NC(=O)CC(F)(F)F)ccc2OC[C@H](C)N(C(=O)C2CCOCC2)C[C@H]1C	-2	19	0	/	/
Cc1noc(C)c1S(=O)(=O)N(C)C[C@@H]1OCCCC[C@@H](C)Oc2ccc(NC(=O)Nc3ccc4c(c3)OCO4)cc2C(=O)N([C@H](C)CO)C[C@H]1C	/	-6	0	/	-1
O=C(NCCCN=C1NS(=O)(=O)c2ccccc21)c1ccc(F)cc1	0	12	/	2	-1
